Test results as given in ChEMBL document CHEMBL1122622, “Carbocyclic analogues of xylofuranosylpurine nucleosides. Synthesis and antitumor activity” (J Med Chem, 1984).

Key:
Mus musculus [1] = species on record: Mus musculus; assay: Effective dose by 50% was evaluated; format: functional
Outline: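 P388 mouse lymphoid leukemia cells were grown in culture in the presence of the compound, and the concentration giving 50% effect on growth was taken as the ED₅₀.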

[2] = biological target: Adenosine deaminase (Bos taurus) (UniProt P56658); assay: Compound was evaluated for competitive inhibition of adenosine deaminase and expressed as Ki
Mus musculus [3] = assay: Compound was evaluated for the in vivo antitumor activity against P388 leukemia cells after injecting the compound intraperitoneally at a dose of 2 mg/kg in mice (treatment schedule 1-9 days); format: functional; details: route intraperitoneal
Outline: (§1)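 BDF1 male mice, eight per group, implanted ip with 10⁶ P388 leukemia cells. Drug given ip in 0.5 mL saline. Schedules varied between groups; the 100 mg/kg/day regimen was dosed qd 1-9.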

Mus musculus [4] = assay: Compound was evaluated for the in vivo antitumor activity against P388 leukemia cells after injecting the compound intraperitoneally at a dose of 1 mg/kg in mice; format: functional; details: route intraperitoneal; outline: as §1
Mus musculus [5] = assay: (§2) Compound was evaluated for the in vivo antitumor activity against P388 leukemia cells after injecting the compound intraperitoneally at a dose of 5 mg/kg in mice; format: functional; details: route intraperitoneal; outline: as §1
Mus musculus [6] = assay: Compound was evaluated for the in vivo antitumor activity against p388 leukemia cells after injecting the compound intraperitoneally at a dose of 5 mg/kg in mice; format: functional; details: route intraperitoneal; outline: as §1
Mus musculus [7] = assay: Compound was evaluated for the in vivo antitumor activity against P388 leukemia cells after injecting the compound intraperitoneally at a dose of 50 mg/kg in mice; format: functional; details: route intraperitoneal; outline: as §1
Mus musculus [8] = assay: Compound was evaluated for the in vivo antitumor activity against p388 leukemia cells after injecting the compound intraperitoneally at a dose of 2 mg/kg in mice; format: functional; details: route intraperitoneal; outline: as §1
Mus musculus [9] = assay: as §2; format: functional; details: route intraperitoneal; outline: as §1; remark: listed apart in the source

Chain of Adenosine deaminase (Bos taurus) (P56658 whole entry, looked up): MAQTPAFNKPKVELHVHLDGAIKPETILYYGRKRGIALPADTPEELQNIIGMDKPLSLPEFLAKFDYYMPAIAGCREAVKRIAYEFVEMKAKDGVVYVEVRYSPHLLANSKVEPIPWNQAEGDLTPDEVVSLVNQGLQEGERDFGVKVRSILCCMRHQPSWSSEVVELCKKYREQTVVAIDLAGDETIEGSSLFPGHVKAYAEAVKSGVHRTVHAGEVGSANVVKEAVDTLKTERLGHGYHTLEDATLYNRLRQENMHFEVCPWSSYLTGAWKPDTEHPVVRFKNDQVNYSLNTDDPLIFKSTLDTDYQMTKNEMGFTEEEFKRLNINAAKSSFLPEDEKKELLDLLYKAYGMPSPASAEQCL

Ki [2] [µM] | Compound | ED50 (Mus musculus [1]) [µM] | Survival time (Mus musculus [3]) [days] | Survival time (Mus musculus [4]) [days] | T/C (Mus musculus [4]) [%] | Survival time (Mus musculus [5]) [days] | T/C (Mus musculus [6]) [%] | Survival time (Mus musculus [7]) [days] | T/C (Mus musculus [7]) [%] | T/C (Mus musculus [8]) [%] | Survival time (Mus musculus [9]) [days] | T/C (Mus musculus [9]) [%]
9.9 | Nc1ncnc2c1ncn2[C@@H]1C[C@H](CO)[C@@H](O)[C@H]1O [ARISTEROMYCIN] | 67 |  |  |  |  |  |  |  |  |  | 
 | Nc1ncnc2c1nnn2C1CC(CO)C(O)C1O (configuration not stated) |  | 16.1 | 13.9 | 128 | 18.4 | 173 | 19.5 | 226 | 149 | 17.9 | 175
